Results published in ChEMBL document CHEMBL2331115, “Development of silicon-containing bis-phenol derivatives as androgen receptor antagonists: selectivity switching by C/Si exchange” (Bioorg Med Chem, 2013).
Activity calls are given as the source filed them. No cut-off for these calls is given here.

Legend:
Homo sapiens = species on record: Homo sapiens; experiment: Selectivity index, ratio of agonist PC50 for CMX-GAL4 tagged human VDR to antagonist IC50 for human androgen receptor
Outline: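 Ratio of VDR PC50 to AR IC50. VDR PC50 comes from the GAL4-hVDR luciferase assay in HEK293 cells (50% of positive-control activity). AR IC50 is inhibition of hAR/ARE-luciferase transcription in HEK293 cells under testosterone, both β-galactosidase-normalized, means of three experiments.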

Androgen receptor = target: T1, Androgen receptor (Homo sapiens, UniProt P10275); experiment: Antagonist activity at human androgen receptor expressed in HEK293 cells assessed as inhibition of transcriptional activity by luciferase and beta-galactosidase reporter gene assay; assay type: cell-based
T1 sequence (P10275 whole entry): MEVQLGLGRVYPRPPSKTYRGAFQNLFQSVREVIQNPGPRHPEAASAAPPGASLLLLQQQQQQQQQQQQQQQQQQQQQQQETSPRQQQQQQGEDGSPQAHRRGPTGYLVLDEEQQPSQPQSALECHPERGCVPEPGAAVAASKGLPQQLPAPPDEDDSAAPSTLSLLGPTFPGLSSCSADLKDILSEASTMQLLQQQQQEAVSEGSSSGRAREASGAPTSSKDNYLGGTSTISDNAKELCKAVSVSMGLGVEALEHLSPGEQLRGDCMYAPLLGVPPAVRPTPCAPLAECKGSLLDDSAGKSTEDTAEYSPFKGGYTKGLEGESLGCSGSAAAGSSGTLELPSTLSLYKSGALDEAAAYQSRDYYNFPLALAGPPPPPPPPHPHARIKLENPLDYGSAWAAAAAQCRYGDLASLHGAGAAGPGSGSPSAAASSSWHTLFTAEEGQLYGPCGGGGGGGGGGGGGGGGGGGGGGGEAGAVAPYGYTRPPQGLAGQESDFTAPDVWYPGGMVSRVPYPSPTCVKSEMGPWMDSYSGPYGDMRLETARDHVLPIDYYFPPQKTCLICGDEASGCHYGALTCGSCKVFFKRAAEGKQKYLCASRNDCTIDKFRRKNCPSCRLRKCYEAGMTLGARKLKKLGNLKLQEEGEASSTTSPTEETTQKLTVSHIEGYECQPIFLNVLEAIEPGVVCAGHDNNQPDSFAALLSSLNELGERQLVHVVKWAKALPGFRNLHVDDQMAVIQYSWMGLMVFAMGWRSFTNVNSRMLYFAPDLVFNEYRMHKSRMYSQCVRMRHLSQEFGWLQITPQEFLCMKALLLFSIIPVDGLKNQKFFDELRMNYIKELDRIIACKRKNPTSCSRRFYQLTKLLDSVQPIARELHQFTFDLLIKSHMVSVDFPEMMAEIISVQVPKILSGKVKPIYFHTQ

[1] = target: T2, Vitamin D3 receptor (Homo sapiens) (UniProt P11473); experiment: Agonist activity at CMX-GAL4 tagged human VDR expressed in HEK293 cells assessed as increase in transcriptional activity by luciferase reporter gene assay; assay type: cell-based
T2 sequence (whole entry): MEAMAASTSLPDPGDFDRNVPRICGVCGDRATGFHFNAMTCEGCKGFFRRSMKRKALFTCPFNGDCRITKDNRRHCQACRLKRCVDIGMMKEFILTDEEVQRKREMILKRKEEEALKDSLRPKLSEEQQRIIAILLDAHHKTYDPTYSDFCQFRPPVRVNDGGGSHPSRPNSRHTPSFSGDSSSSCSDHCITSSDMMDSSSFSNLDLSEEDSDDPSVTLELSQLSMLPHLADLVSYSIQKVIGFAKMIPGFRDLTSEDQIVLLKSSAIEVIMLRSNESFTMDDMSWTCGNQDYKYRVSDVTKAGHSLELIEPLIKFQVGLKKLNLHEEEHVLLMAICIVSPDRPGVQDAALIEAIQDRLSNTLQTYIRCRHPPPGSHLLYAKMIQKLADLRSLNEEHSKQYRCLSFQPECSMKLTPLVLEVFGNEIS
Outline: (§1)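 GAL4-hVDR ligand-binding fusion (CMX-GAL4 N-hVDR, 15 ng/well) cotransfected by calcium phosphate into HEK293 cells with TK-MH100x4-Luc reporter (50 ng) and β-galactosidase plasmid (10 ng). Cells grown in DMEM with 5% FBS, 37 °C, 5% CO2. Compound added 22 h post-transfection and cells harvested 16–20 h later. Luciferase normalized to β-galactosidase, means of triplicates. PC50 is the concentration giving 50% of the positive-control response.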

[2] = target: T3, Androgen receptor (Homo sapiens) (UniProt P10275); experiment: Agonist activity at human androgen receptor expressed in HEK293 cells assessed as increase in transcriptional activity in presence of 0.3 nM testosterone by luciferase and beta-galactosidase reporter gene assay; assay type: cell-based
T3 sequence (whole entry): T1 sequence (P10275 whole entry)
Outline: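 HEK293 cells in DMEM with 5% FBS, calcium-phosphate cotransfected with pSG5-hAR (33 ng/well), ARE-tlc-Luc reporter (33 ng) and β-galactosidase plasmid (10 ng). Compounds added 22 h after transfection, with 0.3 nM testosterone present. Harvested about 16–20 h later. Luciferase read and normalized to β-galactosidase, means of triplicates.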

[3] = target: Androgen receptor (Mus musculus) (UniProt P19091); experiment: Potency index, ratio of IC50 for hydroxyflutamide to IC50 for compound against androgen receptor in androgen-dependent mouse SC3 cells assessed as inhibition of testosterone-induced cell growth after 3 days; assay type: cell-based; conditions: SC-3
Outline: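 SC-3 cells cultured 3 days at 37 °C, 5% CO2 in MEM-Alpha with 2% FBS and 10 nM testosterone, with or without compound. Cell number with testosterone alone set as 100%. IC50 is the concentration halving the testosterone-induced increase in cells, means of three experiments. Index is the reference antagonist IC50 divided by the compound IC50.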

[4] = target: Androgen receptor (Mus musculus) (UniProt P19091); experiment: Agonist activity at androgen receptor in androgen-dependent mouse SC3 cells assessed as stimulation of cell growth after 3 days; assay type: cell-based; conditions: SC-3
Outline: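 Androgen-dependent mouse Shionogi carcinoma SC-3 cells grown 3 days at 37 °C, 5% CO2 in MEM-Alpha with 2% FBS plus test compound. Growth promotion scored by cell count.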

HL-60 = experiment: Induction of monocytic cell differentiation in human HL60 cells
LNCaP = experiment: Growth inhibition of human LNCAP cells
Vitamin D3 receptor = target: T4, Vitamin D3 receptor (Homo sapiens, UniProt P11473); experiment: Agonist activity at VDR (unknown origin) by reporter gene assay; outline: as §1
T4 sequence (P11473 whole entry): T2 sequence (whole entry)

Sequence of Androgen receptor (Mus musculus) (P19091 whole entry): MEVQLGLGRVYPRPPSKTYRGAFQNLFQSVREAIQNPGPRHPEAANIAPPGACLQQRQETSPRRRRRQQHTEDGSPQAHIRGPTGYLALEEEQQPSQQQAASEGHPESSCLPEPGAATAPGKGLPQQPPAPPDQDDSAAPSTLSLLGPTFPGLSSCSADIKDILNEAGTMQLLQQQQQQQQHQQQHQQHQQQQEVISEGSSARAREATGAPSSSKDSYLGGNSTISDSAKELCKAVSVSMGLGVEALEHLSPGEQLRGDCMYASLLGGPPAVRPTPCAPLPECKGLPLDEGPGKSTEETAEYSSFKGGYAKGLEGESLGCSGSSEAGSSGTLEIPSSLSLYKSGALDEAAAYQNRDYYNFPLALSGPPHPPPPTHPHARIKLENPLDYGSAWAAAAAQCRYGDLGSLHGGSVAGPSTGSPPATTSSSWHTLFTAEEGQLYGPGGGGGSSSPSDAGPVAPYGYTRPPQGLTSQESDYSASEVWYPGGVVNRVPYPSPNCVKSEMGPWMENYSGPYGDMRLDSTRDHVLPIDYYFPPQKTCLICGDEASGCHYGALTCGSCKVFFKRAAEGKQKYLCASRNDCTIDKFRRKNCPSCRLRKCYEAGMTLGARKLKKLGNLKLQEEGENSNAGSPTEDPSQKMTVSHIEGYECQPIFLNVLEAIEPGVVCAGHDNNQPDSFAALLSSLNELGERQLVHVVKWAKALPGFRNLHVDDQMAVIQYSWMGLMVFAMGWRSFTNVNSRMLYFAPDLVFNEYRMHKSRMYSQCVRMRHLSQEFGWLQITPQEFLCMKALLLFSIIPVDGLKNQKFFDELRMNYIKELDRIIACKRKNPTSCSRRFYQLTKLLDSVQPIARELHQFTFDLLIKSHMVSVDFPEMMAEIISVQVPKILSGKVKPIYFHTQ

SMILES | Selectivity Index (Homo sapiens) | IC50 (Androgen receptor) [µM] | PC50 [1] | Activity [2] | Ratio IC50 [3] | Activity [4] | EC50 (HL-60) [µM] | EC50 (LNCaP) [µM] | EC50 (Vitamin D3 receptor) [µM]
CC[Si](CC)(c1ccc(OC[C@@H](O)CO)c(C)c1)c1ccc(OC[C@H](O)C(C)(C)C)c(C)c1 (mixture of isomers) | 0.14 | 5.8 | 0.81 µM | – | – | – | – | – | –
CC[Si](CC)(c1ccc(O)c(C)c1)c1ccc(OC[C@H](O)C(C)(C)C)c(C)c1 | – | > 10 | 8.2 µM | – | – | – | – | – | –
CCC(CC)(c1ccc(OCC(=O)C(C)(C)C)c(C)c1)c1ccc(OCC2CO2)c(C)c1 (racemic) | < 0.068 | > 10 | 0.68 µM | inactive | – | – | – | – | –
CC[Si](CC)(c1ccc(OC[C@H](O)CO)c(C)c1)c1ccc(OC[C@@H](O)C(C)(C)C)c(C)c1 | > 1.4 | 7.4 | > 10 µM | – | 20 | inactive | – | – | –
CCC(CC)(c1ccc(OCC(O)CO)c(C)c1)c1ccc(OCC(O)C(C)(C)C)c(C)c1 (mixture of isomers) [LG-190178] | – | > 10 | 0.14 µM | inactive | – | – | 0.03 | 0.02 | –
CC[Si](CC)(c1ccc(NC[C@H](O)CO)c(C)c1)c1ccc(OCC(=O)C(C)(C)C)c(C)c1 | – | > 10 | 2.5 µM | – | – | – | – | – | –
CC[Si](CC)(c1ccc(OCC(=O)C(C)(C)C)c(C)c1)c1ccc(OCC(=O)C(C)(C)C)c(C)c1 | > 4.8 | 6.2 | > 30 µM | inactive | – | – | – | – | –
CC[Si](CC)(c1ccc(OCC(=O)C(C)(C)C)c(C)c1)c1ccc(OC[C@H](O)CO)c(C)c1 | 0.93 | 4 | 3.7 µM | – | – | inactive | – | – | –
CC[Si](CC)(c1ccc(OC[C@H](O)CO)c(C)c1)c1ccc(OC[C@H](O)C(C)(C)C)c(C)c1 | 0.31 | 6.7 | 2.1 µM | – | – | – | – | – | –
CC[Si](CC)(c1ccc(OCC(=O)C(C)(C)C)c(C)c1)c1ccc(OCC2CO2)c(C)c1 (racemic) | 0.48 | > 10 | 4.8 µM | inactive | – | – | – | – | –
CC(C)(O)C(=O)Nc1ccc([N+](=O)[O-])c(C(F)(F)F)c1 | – | – | inactive | – | – | – | – | – | –
CC[Si](CC)(c1ccc(OCC(O)CO)c(C)c1)c1ccc(OCC(O)C(C)(C)C)c(C)c1 (mixture of isomers) | 0.14 | 6.8 | 0.92 µM | inactive | – | – | – | – | –
CC[Si](CC)(c1ccc(OC[C@@H](O)CO)c(C)c1)c1ccc(OC[C@@H](O)C(C)(C)C)c(C)c1 | 0.27 | 8.3 | 2.2 µM | – | – | – | – | – | –
CCC(CC)(c1ccc(OCC(=O)C(C)(C)C)c(C)c1)c1ccc(OCC(=O)C(C)(C)C)c(C)c1 | < 0.46 | > 10 | 4.6 µM | inactive | – | – | 0.03 | 0.02 | 0.04
CC[Si](CC)(c1ccc(OCC(=O)C(C)(C)C)c(C)c1)c1ccc(OC[C@@H](O)CO)c(C)c1 | – | > 10 | 2 µM | – | – | – | – | – | –
CC[Si](CC)(c1ccc(NC[C@@H](O)CO)c(C)c1)c1ccc(OCC(=O)C(C)(C)C)c(C)c1 | – | > 10 | 7 µM | – | – | – | – | – | –
